This passage reports Activity results from ChEMBL document CHEMBL4414673, “The DESIGNER Approach Helps Decipher the Hypoglycemic Bioactive Principles of Artemisia dracunculus (Russian Tarragon)” (J Nat Prod, 2019).

The source made the active and inactive calls. No cut-off for these calls is given here.

A short description of data set [1]: Toxicity in high fat diet-induced obese C57BL/6J mouse assessed as effect on body weight at 300 mg/kg administered via gavage for 2 weeks and measured after 6 hrs post does. It is filed as organism-based. The settings on record: in vivo, po. An outline of the steps: (§1)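 Male C57BL/6J mice on a 60% kcal fat diet from 4 weeks of age were weighed weekly. Body weights at 20 weeks of age are reported for mice randomized to the gavage treatment groups, as mean ± SD versus vehicle.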

Data set [2] concerns Mus musculus. Nature of the data set: Effect on total IRbeta expression in high fat diet-induced obese C57BL/6J mouse skeletal muscle at 100 to 300 mg/kg administered via gavage for 2 weeks and measured after 6 hrs post dose by Western blot analysis. The following applies: in vivo, po. It is filed as organism-based. A digest of the protocol:
(§2)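 Male C57BL/6J mice, singly housed, were fed a 60% kcal fat diet from 4 weeks of age for 16 weeks and acclimated to gavage for 2 weeks. They got one gavage dose of 100 or 300 mg/kg in Labrasol vehicle and were euthanized at 6 h. Muscle, liver or gonadal fat was lysed in HEPES/Igepal buffer, and 50 μg protein was immunoblotted with chemiluminescent detection.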
For orientation: Immunoblotting shows a protein as a band on a membrane.

Data set [3] can be described thus: Toxicity in high fat diet-induced C57BL/6J mouse assessed as upregulation of total AKT expression in adipose tissue at 300 mg/kg administered via gavage for 2 weeks and measured after 6 hrs post dose by Western blot analysis. It is filed as organism-based. The settings on record: in vivo, po. A digest of the protocol: as §2
The test system of data set [4] is Mus musculus. Nature of the data set: Effect on insulin signalling in high fat diet-induced obese C57BL/6J mouse assessed as effect on AKT phosphorylation at threonine 308 residue expression in adipose tissue at 100 to 300 mg/kg administered via gavage for 2 weeks and measured after 6 hrs post dose by Western blot analysis. In kind it is functional, organism-based. An outline of the steps: as §2

Data set [5] concerns Mus musculus. Nature of the data set: Effect on insulin signalling in high fat diet-induced obese C57BL/6J mouse assessed as increase in PI3K-P85 expression in skeletal muscle at 100 mg/kg administered via gavage for 2 weeks and measured after 6 hrs post dose by Western blot analysis. It is filed as functional, organism-based. A digest of the protocol: as §2
Data set [6] deals with Mus musculus. Description: Effect on insulin signalling in high fat diet-induced obese C57BL/6J mouse assessed as increase in AKT phosphorylation at serine […] residue in skeletal muscle at 100 to 300 mg/kg administered via gavage for 2 weeks and measured after 6 hrs post dose by Western blot analysis. It is filed as functional, organism-based. An outline of the steps:
as §2

Data set [7] relates to Mus musculus. Description: Effect on insulin signalling in high fat diet-induced obese C57BL/6J mouse assessed as increase in IR-beta phosphorylation at tyrosine 1150 residue at 100 to 300 mg/kg administered via gavage for 2 weeks and measured after 6 hrs post dose by Western blot analysis. It is filed as functional, organism-based. An outline of the steps: as §2
The test system of data set [8] is Mus musculus. Description: Hypoglycemic activity in high fat diet-induced obese C57BL/6J mouse assessed as increase in C-peptide level at 100 to 300 mg/kg […] and measured after 6 hrs post dose. In kind it is functional, organism-based. A digest of the protocol: (§3)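 Diet-induced obese male C57BL/6J mice were given one gavage dose (100 or 300 mg/kg, Labrasol vehicle). Fasting plasma insulin and C-peptide (ng/mL) were measured by ELISA 6 h after dosing, as mean ± SD versus vehicle.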

The test system of data set [9] is Mus musculus. Nature of the data set: Hypoglycemic activity in high fat diet-induced obese C57BL/6J mouse assessed as increase in insulin level at 300 mg/kg administered via gavage […] and measured after 6 hrs post dose. It is filed as functional, organism-based. A digest of the protocol:
as §3

For data set [10], the system named is Mus musculus. Nature of the data set: Hypoglycemic activity in high fat diet-induced obese C57BL/6J mouse assessed as reduction in blood glucose level at 100 to 300 mg/kg […] and measured after 6 hrs post dose. It is filed as functional, organism-based. A digest of the protocol:
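Obese male C57BL/6J mice (60% kcal fat diet for 16 weeks, gavage-acclimated for 2 weeks) received one oral gavage dose of 100 or 300 mg/kg in Labrasol. Fasting whole-blood glucose was read by glucometer at baseline and hourly. Results are given as mg/dL and % change from baseline at 6 h, mean ± SD versus vehicle.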

In data set [11] the test system is C2C12. Nature of the data set: Activation of insulin signalling in palmitate-induced insulin resistant mouse C2C12 cells assessed as increase in glycogen level at 10 ug/ml. It is filed as functional, cell-based. An outline of the steps:
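Palmitate-treated, insulin-resistant C2C12 myotubes (differentiated in 2% horse serum, low-glucose DMEM) were treated at 10 μg/mL and exposed to insulin for 10 min before harvest. Glycogen was measured with a kit assay and expressed as ng released glucose/μg protein.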

Data set [12] in a line: Toxicity in high fat diet-induced obese C57BL/6J mouse assessed as effect on body weight at 100 to 300 mg/kg administered via gavage for 2 weeks and measured after 6 hrs post dose. It is filed as organism-based. The settings on record: in vivo, po. An outline of the steps: as §1
The target of data set [13] is RAC-alpha serine/threonine-protein kinase (Mus musculus) (UniProt P31750). Nature of the data set: Activation of insulin signalling in palmitate-induced insulin resistant mouse C2C12 cells assessed as upregulation of AKT phosphorylation at threonine 308 and Ser273 residue at 10 ug/ml by Western blot analysis. In kind it is cell-based. A digest of the protocol:
(§4)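 C2C12 myoblasts were grown in high-glucose (25 mM) DMEM with 10% FBS and differentiated with 2% horse serum, then switched to low-glucose (5 mM) medium. Insulin resistance was induced with palmitate. Myotubes were treated at 10 μg/mL, exposed to insulin for 10 min and harvested. Total and phosphorylated signaling proteins were analysed by Western blot.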

For data set [14], the system named is Mus musculus. Description: Effect on insulin signalling in high fat diet-induced C57BL/6J mouse assessed as AKT phosphorylation at Ser […] residue in liver at 100 to 300 mg/kg administered via gavage for 2 weeks and measured after 6 hrs post dose by Western blot analysis. In kind it is functional, organism-based. An outline of the steps:
as §2

The subject of data set [15] is Mus musculus. Nature of the data set: Effect on insulin signalling in high fat diet-induced obese C57BL/6J mouse assessed as effect on AKT phosphorylation at threonine 308 residue expression in liver at 100 to 300 mg/kg administered via gavage for 2 weeks and measured after 6 hrs post dose by Western blot analysis. It is filed as functional, organism-based. A digest of the protocol:
as §2

Data set [16] concerns Mus musculus. Nature of the data set: Effect on insulin signalling in high fat diet-induced C57BL/6J mouse assessed as AKT phosphorylation at Ser […] residue in adipose tissue at 100 to 300 mg/kg administered via gavage for 2 weeks and measured after 6 hrs post dose by Western blot analysis. In kind it is functional, organism-based. An outline of the steps:
as §2

In data set [17] the target is Glycogen synthase kinase-3 alpha/beta (Mus musculus) (UniProt Q9WV60+Q2NL51). Nature of the data set: Activation of insulin signalling in palmitate-induced insulin resistant mouse C2C12 cells assessed as increase GSK-3 alpha/beta phosphorylation at 10 ug/ml by Western blot analysis. It is filed as cell-based. An outline of the steps: as §4
Glycogen synthase kinase-3 alpha/beta (Mus musculus), sequence (Q2NL51 whole entry, looked up): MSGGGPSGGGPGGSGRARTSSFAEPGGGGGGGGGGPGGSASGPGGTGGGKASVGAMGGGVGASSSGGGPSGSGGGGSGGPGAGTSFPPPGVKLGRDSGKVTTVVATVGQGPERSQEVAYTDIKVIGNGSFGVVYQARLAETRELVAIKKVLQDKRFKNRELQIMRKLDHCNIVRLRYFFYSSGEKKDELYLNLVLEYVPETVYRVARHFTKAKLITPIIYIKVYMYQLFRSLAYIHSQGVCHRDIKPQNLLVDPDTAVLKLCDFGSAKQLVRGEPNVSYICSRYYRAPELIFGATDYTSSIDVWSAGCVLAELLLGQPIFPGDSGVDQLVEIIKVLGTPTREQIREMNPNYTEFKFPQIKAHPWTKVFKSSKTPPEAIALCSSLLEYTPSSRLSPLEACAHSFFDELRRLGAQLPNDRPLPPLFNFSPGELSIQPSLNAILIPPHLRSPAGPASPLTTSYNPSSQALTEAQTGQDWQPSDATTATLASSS
Glycogen synthase kinase-3 alpha/beta (Mus musculus), sequence (Q9WV60 whole entry, looked up): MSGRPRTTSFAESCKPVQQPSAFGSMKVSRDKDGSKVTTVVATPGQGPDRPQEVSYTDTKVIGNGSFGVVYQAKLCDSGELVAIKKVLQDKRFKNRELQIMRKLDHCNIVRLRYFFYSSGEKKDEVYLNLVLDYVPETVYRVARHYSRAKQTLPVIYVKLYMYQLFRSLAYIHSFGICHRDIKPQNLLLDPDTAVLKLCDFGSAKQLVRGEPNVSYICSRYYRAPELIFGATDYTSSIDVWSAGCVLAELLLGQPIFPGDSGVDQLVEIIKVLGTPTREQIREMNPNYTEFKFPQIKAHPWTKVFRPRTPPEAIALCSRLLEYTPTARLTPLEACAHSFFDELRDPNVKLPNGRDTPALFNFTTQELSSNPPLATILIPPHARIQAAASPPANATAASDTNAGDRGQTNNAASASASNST

RAC-alpha serine/threonine-protein kinase (Mus musculus), sequence (P31750 whole entry): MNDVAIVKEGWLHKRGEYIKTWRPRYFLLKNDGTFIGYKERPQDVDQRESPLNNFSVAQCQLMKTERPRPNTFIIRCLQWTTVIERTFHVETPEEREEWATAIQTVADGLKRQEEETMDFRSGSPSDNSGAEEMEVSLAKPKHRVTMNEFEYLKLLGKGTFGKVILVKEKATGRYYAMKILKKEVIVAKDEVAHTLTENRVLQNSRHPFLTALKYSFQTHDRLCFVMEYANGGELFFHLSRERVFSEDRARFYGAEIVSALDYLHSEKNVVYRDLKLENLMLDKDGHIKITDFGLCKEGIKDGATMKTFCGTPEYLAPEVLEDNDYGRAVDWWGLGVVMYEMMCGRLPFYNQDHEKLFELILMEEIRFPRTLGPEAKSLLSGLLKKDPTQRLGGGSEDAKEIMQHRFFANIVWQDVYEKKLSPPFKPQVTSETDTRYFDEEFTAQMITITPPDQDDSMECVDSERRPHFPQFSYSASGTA

For the molecule `CN(C)C(=N)N=C(N)N` [METFORMIN], the Activity entry in data set [1] is given as “Non-Toxic”.

Consider `COc1ccc(CCC(=O)c2ccc(O)cc2O)cc1`, for which the results for the Activity result in data set [2], in data set [3] and in data set [12] were “Non-Toxic”, “Toxic” and “Non-Toxic”, respectively. Besides, the outcome in data set [4], in data set [7], in [15] and in data set [16] was inactive. For the same molecule, the outcome in data set [5], in data set [6], in [8], in data set [9], in data set [10] and in data set [11] was Active. Besides, the result in data set [13], in [14] and in [17] was Active.
